Measurements collected from several papers.
Target: Casein kinase I isoform gamma-1 (CSNK1G1, Homo sapiens, UniProt Q9HCP0)

| Structure (SMILES) | test | conditions | remaining binding [%] |
| --- | --- | --- | --- |
| CC1CCCN1c1nccc(-c2cnn3ncccc23)n1 (stereo not drawn) | binding | 1 µM | 100 |
| O=C(NS(=O)(=O)c1ccc(NCC2CCOCC2)c([N+](=O)[O-])c1)c1ccc(N2CCN(Cc3ccc(C(F)(F)F)cc3-c3ccc(Cl)cc3)CC2)cc1Oc1cnc2[nH]ccc2c1 | cell-free assay, competition with immobilised ligand | 1 µM | 95 |
| CN(C)c1nccc(-c2cnc3ncccn23)n1 | binding | 1 µM | 81 |
| CCC(=O)N[C@H]1CC[C@@H](C(=O)N(C)c2ccc(-c3nc4ccccc4o3)cc2)C1 | cell-free assay, competition with immobilised ligand | 1 µM | 90 |
| CN(c1nccc(-c2cnn3ncccc23)n1)C1CC1 | binding | 1 µM | 100 |
| C[C@@H]1CN(c2cc(-c3n[nH]c4ccc(OC5(C)CC5)cc34)ncn2)C[C@H](C)O1 | cell-free assay, competition with immobilised ligand | 0.1 µM | 100 |
| N[C@H]1CCN(c2nccc(-c3cnn4ncccc34)n2)C1 | binding | 1 µM | 82 |
| O=C(NCC1CCOCC1)c1n[nH]cc1NC(=O)c1c(F)cccc1F | binding, competition with immobilised ligand | 1 µM | 78 |
| CN(CCCC(F)(F)F)c1nccc(-c2cnn3ncccc23)n1 | binding | 1 µM | 100 |
| O=C(c1ccc(Nc2ncc(Cl)c(-c3cc4ccccc4s3)n2)cc1)N1CCC(N2CCCC2)CC1 | binding, competition with immobilised ligand | 1 µM | 80 |
| COc1cnc(Nc2cccc(S(N)(=O)=O)c2)nc1N1CCN(c2ccccc2)C(=O)C1 | binding, competition with immobilised ligand | 1 µM | 100 |
| COc1cccc(CNC(=O)c2nc3scc(COCc4ccc(C(=O)O)cc4)c3c(=O)[nH]2)c1 | cell-free assay, competition with immobilised ligand | 1 µM | 100 |
| O=C(NCCCN1CCOCC1)c1ccc(Nc2nccc(-c3cc4ccccc4s3)n2)cc1 | binding, competition with immobilised ligand | 1 µM | 81 |
| CCN1CCN(Cc2ccc(C(=O)Nc3ccc(C)c(Oc4ccc5c(c4)CC(=O)N5)c3)cc2C(F)(F)F)CC1 | binding, competition with immobilised ligand | 1 µM | 100 |
| CO[C@@H](C)c1c(Nc2ccc([C@H](N(C)C(=O)C3CCS(=O)(=O)CC3)C(F)(F)F)cc2)cnc2cc(Cl)nn12 | cell-free assay, competition with immobilised ligand | 1 µM | 100 |
| CNC(=O)[C@@H]1CC[C@@H](n2c(-c3ccc4cnccc4c3)nc3ccc(C(=O)NCc4cccc(C(N)=O)c4)cc32)C1 | binding, competition with immobilised ligand | 1 µM | 100 |
| C[C@@H]1CN(c2cc(-c3nn(C)c4ccc(OC5(C)CC5)cc34)ncn2)C[C@H](C)O1 | cell-free assay, competition with immobilised ligand | 1 µM | 89 |
| C[C@H]1CCN(c2nccc(-c3cnn4ncccc34)n2)C1 | binding | 1 µM | 85 |
